Experimental data taken from publication PMC5756105 (Journal of proteome research, 2017).
Structures can show the parent of a compound that is named as a salt. Where two headings read alike, the source gives them in different places.

How the values were obtained:
[1] = test system: hMSCs; experiment: CCK-8 cell viability assay on 96-well plates, basal hMSCs; format: cell-based, human; details: for reduction in toxicity from basal hMSCs to their osteogenic progenies: basal hMSCs vs OD1-OD6; for IC50: read-out: IC50 hMSC
[2] = test system: hiPSCs; experiment: CCK-8 cell viability assay on 96-well plates, basal hiPSCs; format: cell-based, human; details: for higher sensitivity of hiPSCs compared to basal hMSCs: ratio of IC50, hiPSCs vs basal hMSCs; for IC50: read-out: IC50 hiPSC; for dependency of effects on stages of hepatogenic differentiation of hiPSCs: Phase I-III
[3] = test system: basal hMSCs; experiment: qHTS CellTiter-Glo viability assay in 1536-well format, basal hMSCs; format: cell-based, human; details: qHTS CTG, basal vs osteogenesis day 1
In short: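 hMSCs were seeded at 500 cells/well directly in basal or osteogenic differentiation medium (osteogenesis day 1 arm) and held 24 h at 37°C/5% CO₂. A LOPAC library was then added at seven concentrations (0.0029–46 μM, 1:5 serial dilutions) for 48 h. ATP was read by CellTiter-Glo luminescence after 30 min at room temperature. IC₅₀ and efficacy came from dose-response curves, with hit cutoffs of efficacy ≥ 50% and IC₅₀ ≤ 20 μM.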

[4] = test system: hMSC-OD1; experiment: CCK-8 cell viability assay on 96-well plates, hMSCs osteogenesis Day 1; format: cell-based; details: Homo sapiens, read-out: IC50 hMSC-OD1
[5] = test system: hMSC-OD3; experiment: CCK-8 cell viability assay on 96-well plates, hMSCs osteogenesis Day 3; format: cell-based; details: Homo sapiens, read-out: IC50 hMSC-OD3
[6] = test system: hMSC-OD6; experiment: CCK-8 cell viability assay on 96-well plates, hMSCs osteogenesis Day 6; format: cell-based; details: Homo sapiens, read-out: IC50 hMSC-OD6
[7] = test system: hepatic differentiation Phase I cells; experiment: CCK-8 cell viability assay, hiPSCs at end of hepatogenic differentiation Phase I; format: cell-based; details: Homo sapiens, HepA, 48 h, read-out: IC50 Hepa Diff Phase I
[8] = test system: hepatic differentiation Phase II cells; format: cell-based; details: Homo sapiens, HepA, 48 h, read-out: IC50 Hepa Diff Phase II
[9] = test system: hepatic differentiation Phase III cells; format: cell-based; details: Homo sapiens, HepA, 48 h, read-out: IC50 Hepa Diff Phase III
[10] = basal hMSCs, 48-hour treatment, CCK-8, mean ± s.e.m., n=3
[11] = basal hiPSCs, 48-hour treatment, CCK-8, mean ± s.e.m., n=3

Compound | reduction in toxicity from basal hMSCs to their osteogenic progenies [1] | IC50 [1, 10] [µM] | higher sensitivity of hiPSCs compared to basal hMSCs [2] | IC50 [2, 11] [µM] | toxicity to basal hMSCs versus osteogenic hMSCs in primary screening [3] | IC50 ([1]; Homo sapiens, 48 h) [µM] | IC50 [4] [µM] | IC50 [5] [µM] | IC50 [6] [µM] | IC50 ([2]; Homo sapiens, 48 h) [µM] | dependency of effects on stages of hepatogenic differentiation of hiPSCs [2] | IC50 [7] [µM] | IC50 [8] [µM] | IC50 [9] [µM] | decrease in toxicity from basal to OD6 ([1]; hMSCs, basal vs OD6, p<0.001) [fold] | differentiation-stage dependency of toxicity on hMSCs ([1]; basal hMSCs vs OD1 to OD6)
CC[n+]1c(/C=C/C=C2/N(C)c3ccccc3C2(C)C)sc2ccccc21.[I-] [AC-93253] | 3~4 fold | 3.94 ± 1.18 | more than 30 times | 0.09 ± 0.038 | much higher toxicity |  |  |  |  |  |  |  |  |  |  | 
C[C@@]12C(=O)OC(=O)[C@]1(C)[C@H]1CC[C@@H]2O1 [Cantharidin, cantharidin] | 3~4 fold |  |  |  |  | 1.54 ± 0.5 | 3.98 ± 0.69 | 4.95 ± 1.33 | 6.17 ± 2.55 | 4.36 ± 1.4 | not significantly dependent | 2.7 ± 0.49 | 2.58 ± 0.28 | 1.12 ± 0.34 |  | 
CC(=O)[C@]1(O)Cc2c(O)c3c(c(O)c2[C@@H](O[C@H]2C[C@H](N)[C@H](O)[C@H](C)O2)C1)C(=O)c1ccccc1C3=O [Idarubicin, idarubicin hydrochloride] |  | 0.38 ± 0.074 | more than 30 times |  |  |  | 2.96 ± 0.22 | 7.43 ± 4.56 | 10.8 ± 0.43 | 0.004 ± 0.001 | significantly dependent | 0.07 ± 0.003 | 1.25 ± 0.23 | 4.99 ± 1.38 | 28 | 
O=C1C(SCCO)=C(SCCO)C(=O)c2ccccc21 [NSC 95397] |  | 6.55 ± 1.76 |  | 6.91 ± 3.01 |  |  |  |  |  |  |  |  |  |  |  | not differentiation-stage dependent
